Screens (PubChem BioAssay)
ABCB1 block: blocks JC-1 efflux by human ABCB1 transporter. CCRF-Adr cells, flow cytometry. inhibition, % at 6.6 µM. 0.067% of 190,000 active. AID 1326; in the data active means inhibition above about 40%;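 further: 0% = vehicle and 100% = reference inhibitor; higher value means more JC-1 retained so stronger ABCB1 efflux block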
GRK2 inh: human GRK2 inhibition via aptamer displacement | P25098 | AID 488847 | bead flow cytometry, FAM-aptamer displacement from GRK2 | 0.59% of 330,000 active | inhibition of aptamer binding, % at 10 µM;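 active means inhibition of aptamer binding above 40%, roughly 3 SD of noise, on plates passing a quality check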;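 further: median bead fluorescence of bound FAM aptamer so fluorescent compounds give negative values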
Tn6 DDE FP: disrupts Tn6 cyclic peptide binding to fibrin D-Dimer-E complex; P02675; Fibrin DD(E) TRITC-Tn6 fluorescence polarization displacement; inhibition, % at 8.3 µM; 0.21% of 370,000 active;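 active means inhibition above a per-campaign cutoff: mean of compounds within control limits plus 3 SD, cut at about 15% in these data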;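 further: 0% = median of all compound wells on the plate and 100% = blocking peptide control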
DDE Tn7 FP inh: disrupts Tn7 cyclic peptide binding to fibrin D-Dimer-E complex; 0.13% of 370,000 active; inhibition, % at 8.3 µM; P02675; FP displacement of FITC-Tn7 peptide from fibrin DD(E); 0% = median of compound wells per plate; AID 720508;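 active means inhibition above the mean of compounds falling within the control limits plus 3 SD of them, cut at about 14% in these data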;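 further: 0% = plate median of compound wells and 100% = 10 µM Aha-Tn7 peptide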
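Assay system: human fibrin DD(E). Input: DD(E) 2 µM final. Medium: Tris buffer with calcium and detergent, pH 7.8. Compound dosing: single point at 8.3 µM. Timing: 10 min plus 3 h, room temperature. Technique: fluorescence polarization of the labelled Tn7 tracer. Read-out: percent inhibition. Replicates: singlicate testing.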
Insulin prom up: MIN6 insulin promoter up-regulation; MIN6 insulin promoter-GFP reporter, high-content imaging; active compounds read high; 0.3% of 190,000 active; z-score at 5 µM; AID 1625;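 active means z-score above 3 at 5 µM with at least 500 cells counted in the well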
ABCG2 inh: inhibitors of human ABCG2 transporter, ABCB1 counter-screen; Q9UNQ0; IgMXP3 cells, JC-1 efflux, flow cytometry; inhibition, % at 6.6 µM; 0.1% of 190,000 active; AID 1325;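 active means inhibition above 80%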;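 further: 0% = DMSO and 100% = nicardipine control wells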
Target sequence (Q9UNQ0 whole entry, looked up): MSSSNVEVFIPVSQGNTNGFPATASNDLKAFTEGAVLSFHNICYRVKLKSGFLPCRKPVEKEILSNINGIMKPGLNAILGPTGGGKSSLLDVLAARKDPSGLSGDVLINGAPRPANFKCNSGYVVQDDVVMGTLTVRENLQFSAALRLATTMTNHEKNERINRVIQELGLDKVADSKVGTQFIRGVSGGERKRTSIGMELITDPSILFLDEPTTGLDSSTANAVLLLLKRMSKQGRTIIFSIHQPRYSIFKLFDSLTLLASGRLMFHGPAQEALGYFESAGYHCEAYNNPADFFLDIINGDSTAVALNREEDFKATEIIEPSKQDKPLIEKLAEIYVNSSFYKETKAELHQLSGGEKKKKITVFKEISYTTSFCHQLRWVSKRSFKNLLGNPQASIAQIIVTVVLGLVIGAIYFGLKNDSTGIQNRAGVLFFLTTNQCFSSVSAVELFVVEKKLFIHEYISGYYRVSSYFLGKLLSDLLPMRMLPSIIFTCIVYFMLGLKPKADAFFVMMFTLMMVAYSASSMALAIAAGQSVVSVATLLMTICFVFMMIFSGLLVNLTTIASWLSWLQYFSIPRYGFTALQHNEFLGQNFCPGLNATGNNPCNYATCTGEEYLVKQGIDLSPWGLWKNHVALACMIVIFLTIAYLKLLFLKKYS
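Times: 10 min at 25 °C | Test system: Two drug-resistant human cell lines, ABCG2 and ABCB1 | Quantity: 3 million cells/mL final, two lines in 1:1 ratio | Signal: Flow cytometry, 530 nm JC-1 signal | Dosing: Compound at 6.6 µM | Controls: Nicardipine and DMSO wells | Reagent: JC-1 as fluorescent efflux pump substrate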
ABCB1 confirm: inhibits human ABCB1 efflux, confirmed at single point. shares compounds with ABCG2 inh. CCRF-Adr cells, JC-1 efflux, flow cytometry. inhibition, % at 6.6 µM. 7% of 270 active. AID 1451;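 active means inhibition of pump activity above 50%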;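 further: 0% = DMSO and 100% = nicardipine full pump inhibition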
ABCG2 single pt: inhibits human ABCG2 efflux, confirmed at single point; shares compounds with ABCG2 inh; IgMXP3 cells, JC-1 efflux, flow cytometry; inhibition, % at 6.6 µM; 6% of 270 active;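 active means inhibition above 50%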;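 further: 0% = DMSO wells and 100% = nicardipine pump inhibitor wells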
IgMXP3 fluor: IgMXP3 autofluorescence flag for ABCG2 confirmation. 30% of 270 active. IgMXP3 cells, compound autofluorescence 488/530 nm, flow; active compounds read high. AID 1480. fluorescence at 6.6 µM. shares compounds with ABCG2 inh;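 active means fluorescence in ABCG2-expressing cells above the plate's control-well mean plus 3 SD, cut at about 15 in these data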;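 further: median cell fluorescence with compound minus that of DMSO-treated control cells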
CCRF-Adr fluor: CCRF-Adr autofluorescence flag for ABCB1 confirmation; CCRF-Adr cells, compound autofluorescence 488/530 nm, flow cytometry; active compounds read high; shares compounds with ABCG2 inh; 30% of 270 active; fluorescence at 6.6 µM;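 active means fluorescence beyond the plate control mean plus 3 SD, with a fluorescence-to-maximum score over 2, cut at about 25 in these data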
GRK2 CP1: human GRK2 inhibition confirmation, cherry pick 1; shares compounds with GRK2 inh; bead-bound GRK2, FAM-aptamer displacement, flow cytometry; aptamer displacement, % at 10 µM; 4% of 2,000 active;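 active means aptamer displacement above 40%, near three times the noise of non-fluorescent compounds, on plates passing quality checks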;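 further: negative values mostly reflect intrinsic compound fluorescence rather than true enhancement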
Aptamer quench SP: counter-screen for GRK2 aptamer inhibitors: fluorescent aptamer quenchers; fluorescence response (% of DMSO), % at 10 µM; shares compounds with GRK2 inh; AID 504580; Carboxyfluorescein RNA aptamer on beads, flow cytometry quenching; active compounds read low; 2,000 tested, under 10 active;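 active means compounds that quench the bead-bound fluorescent RNA probe, cutting fluorescence to under half of the solvent control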;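 further: counterscreen run without GRK2 so only probe quenching by compound is measured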
GRK2 CP2: human GRK2 inhibition confirmation, cherry pick 2; shares compounds with GRK2 inh; bead-bound GRK2, FAM-aptamer displacement, flow cytometry; 360 tested, under 10 active; inhibition of aptamer binding, % at 10 µM;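 active means inhibition of aptamer binding above 40%, about triple the noise seen with nonglowing compounds, on plates passing quality control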;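 further: negative values mostly come from compounds that fluoresce themselves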
FAM quench CP2: aptamer fluorescence quenching in GRK2 counter-screen; fluorescence response vs DMSO, % at 10 µM; 360 tested, under 10 active; carboxyfluorescein RNA aptamer beads, flow cytometry quenching; active compounds read low; shares compounds with GRK2 inh;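 active means response vs DMSO under 50%, meaning signal dropped by over half, treated as fluorescence quencher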;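 further: labelled aptamer on streptavidin beads without GRK2 as a quench counter-screen; 100% = bead fluorescence of DMSO wells and lower means quenching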
The depositor's hits bear a star; ? = inconclusive; . = not tested or not shown. Hits are enriched below; roughly 0.99% of the tested compounds scored in any of these assays.

SMILES | ABCB1 block | GRK2 inh | Tn6 DDE FP | DDE Tn7 FP inh | Insulin prom up | ABCG2 inh | others
COc1cc(/C=C/c2nc3ccccc3c(=O)n2-c2cccc(O)c2)ccc1O | . | 1 | -8 | 1 | . | .
Cc1ccsc1C(=O)C1CCCN(Cc2cnc(N(C)C)s2)C1 (stereo not drawn) | 0 | 1 | . | . | 0.08 | 1
CN1CCC(O)(c2ccc(Cl)cc2)C(C(=O)c2ccc(Cl)cc2)C1 (stereo not drawn) | 1 | 0 | 2 | 0 | 0.43 | 1
COc1ccc(CCn2c(O)c(C=Nc3ccc(NC(C)=O)cc3)c(=O)[nH]c2=O)cc1OC | . | 2 | 4 | 0 | 0.43 | .
Cc1cc(C)[n+](CCCC[n+]2c(C)cc(C)cc2C)c(C)c1 | . | 2 | -3 | -8 | . | .
C[C@]12CCC3C(CC[C@H]4C[C@H](O)CC[C@]34C)C1CC(=O)[C@@H]2O (stereo partly drawn) | . | 100* | -5 | -3 | . | . | GRK2 CP1=-4;Aptamer quench SP=98
CCc1ccccc1N1C(=O)/C(=C/c2ccc(N3CCN(C)CC3)o2)C(=O)NC1=S | 0 | 4 | 3 | -5 | 3.4* | 1
CCn1cc(/C=c2/sc3n(c2=O)C2c4ccccc4OC(C)(N=3)C2C(=O)OC)c(C)n1 (stereo not drawn) | 53* | 4 | -7 | -3 | -1.5 | 26 | ABCB1 confirm=14;ABCG2 single pt=12;IgMXP3 fluor=18*;CCRF-Adr fluor=13
Cc1cc(=O)oc2cc(OCC(=O)N3C[C@H]4C[C@@H](C3)c3cccc(=O)n3C4)c(Cl)cc12 | . | 3 | -1 | 13 | . | .
CCCCn1c(NC(=O)c2ccc(Br)o2)c(C(=O)OCC)c2nc3ccccc3nc21 | 1 | 78* | 2 | 4 | 0.14 | 8
Cc1cccc(N2C(=O)NC(=O)/C(=C\c3ccc4c(c3)CCCN4Cc3ccccc3)C2=O)c1 | 50* | 0 | -7 | 1 | -0.06 | 64 | ABCB1 confirm=1;ABCG2 single pt=-1;IgMXP3 fluor=14*;CCRF-Adr fluor=59*
COc1ccc(-n2c(O)c(C=Nc3c(C)n(C)n(-c4ccccc4)c3=O)c(=O)[nH]c2=O)cc1 | 1 | 0 | 17* | 4 | 0.24 | 1
COc1cc(/C=C/c2nc3ccccc3c(=O)n2-c2ccccc2O)ccc1O | . | 48* | -3 | 1 | . | . | GRK2 CP1=-42;Aptamer quench SP=106
Cc1ccc2c(c1)C1CN(C)CCC1N2C(=O)/C=C/c1ccc2c(c1)OCO2 (stereo not drawn) | 2 | 64* | -3 | 0 | -0.61 | 3 | GRK2 CP1=-7;Aptamer quench SP=97
CC[C@]12CC[C@H](O)CC1=CCC1C2CC[C@]2(C)C(=O)CCC12 (stereo partly drawn) | . | 42* | 11 | -2 | . | . | GRK2 CP2=12;FAM quench CP2=101
CN1C2CCC1/C(=C/c1ccccn1)C(=O)/C2=C\c1ccccn1 | 1 | 92* | 6 | 13 | ? | 2 | GRK2 CP1=2;Aptamer quench SP=110
Cc1nn(-c2ccccc2)c2c1C(c1ccc3c(c1)OCO3)SCC(=O)N2 (stereo not drawn) | 2 | 26 | -3 | 3 | -0.41 | 5 | GRK2 CP1=2;Aptamer quench SP=104
CN(C)[C@@H]1C(=O)C(C(N)=O)=C(O)[C@@]2(O)C(=O)C3=C(O)c4c(O)cccc4[C@@](C)(O)[C@H]3C[C@@H]12 | . | 42* | . | . | . | .
COc1ccc(C(=O)C23CN4CN(CN(C4)C2)C3)cc1 | 0 | 43* | 2 | 3 | -0.39 | 0 | GRK2 CP1=-9;Aptamer quench SP=100
CCOc1ccc(N=Cc2c(O)n(CCc3ccc(OC)c(OC)c3)c(=O)[nH]c2=O)cc1 | . | 100* | 4 | 7 | . | . | GRK2 CP1=-5;Aptamer quench SP=97
COc1cccc(-n2c(O)c(C=Nc3c(C)n(C)n(-c4ccccc4)c3=O)c(=O)[nH]c2=O)c1 | 1 | 0 | -2 | -3 | 0.5 | 10
Cc1ccsc1C(=O)C1CCCN(Cc2cnc(N3CCOCC3)s2)C1 (stereo not drawn) | 3 | 0 | 1 | 6 | 0.3 | 3 | GRK2 CP1=0;Aptamer quench SP=102
C[C@]12CC[C@@H](O)C[C@@H]1CC[C@@H]1[C@@H]2CC[C@]2(C)C(=O)CC[C@@H]12 | . | 0 | 0 | 16* | 0.15 | 0
CC(=O)OC1C(O)C2=C3C4(C)C1C(C)(C)C(=O)CC4C3(O)C(OC(C)=O)C1(CC1C)C2=O (stereo not drawn) | . | . | 1 | -3 | . | .
CN1/C(=C\C=C2C(=O)NC(=S)NC2=O)C(C)(C)c2ccccc21 | 1 | . | 1 | -31 | . | 1
SMILES | ABCB1 block | GRK2 inh | Tn6 DDE FP | DDE Tn7 FP inh | Insulin prom up | ABCG2 inh | others
Cc1ccc(-c2nc3ccccc3c(=O)n2-c2ncccc2C)cc1 | 0 | 60* | -9 | 2 | 0 | 0 | GRK2 CP1=2;Aptamer quench SP=95
NCCCC(=O)OC1N=C(c2ccccc2Cl)c2cc(Br)ccc2NC1=O (stereo not drawn) | 0 | 0 | 2 | 4 | 0.18 | 1
Cc1ccc(OP(=O)(NCc2ccccc2)Oc2ccc(C)cc2)cc1 | 1 | 0 | 0 | -6 | -0.24 | 51
COc1ccc(OC(=O)N(C)C[C@H]2OCc3cnnn3CCCC(=O)N([C@H](C)CO)C[C@@H]2C)cc1 | . | . | 5 | 4 | . | .
O=C(C1CCCCC1)N1Cc2ccccc2-n2nncc2C1 | . | . | 4 | 1 | . | .
CCc1nc2ccc(N3CCN(C)CC3)cc2nc1CC | 2 | 100* | -7 | -5 | -0.62 | 6 | GRK2 CP1=-3;Aptamer quench SP=99
Cc1nc2ccc(Br)cc2c(=O)n1-c1ccc([N+](=O)[O-])c(C(F)(F)F)c1 | . | 0 | -6 | 3 | . | .
